These results are taken from ChEMBL document CHEMBL1152413, “Glucose-based spiro-heterocycles as potent inhibitors of glycogen phosphorylase” (Bioorg Med Chem, 2009).

The source made the active and inactive calls. The rule behind the calls is not given here.

Data set [1] addresses T1, Glycogen phosphorylase, muscle form (Oryctolagus cuniculus, UniProt P00489).
T1 sequence (P00489 whole entry): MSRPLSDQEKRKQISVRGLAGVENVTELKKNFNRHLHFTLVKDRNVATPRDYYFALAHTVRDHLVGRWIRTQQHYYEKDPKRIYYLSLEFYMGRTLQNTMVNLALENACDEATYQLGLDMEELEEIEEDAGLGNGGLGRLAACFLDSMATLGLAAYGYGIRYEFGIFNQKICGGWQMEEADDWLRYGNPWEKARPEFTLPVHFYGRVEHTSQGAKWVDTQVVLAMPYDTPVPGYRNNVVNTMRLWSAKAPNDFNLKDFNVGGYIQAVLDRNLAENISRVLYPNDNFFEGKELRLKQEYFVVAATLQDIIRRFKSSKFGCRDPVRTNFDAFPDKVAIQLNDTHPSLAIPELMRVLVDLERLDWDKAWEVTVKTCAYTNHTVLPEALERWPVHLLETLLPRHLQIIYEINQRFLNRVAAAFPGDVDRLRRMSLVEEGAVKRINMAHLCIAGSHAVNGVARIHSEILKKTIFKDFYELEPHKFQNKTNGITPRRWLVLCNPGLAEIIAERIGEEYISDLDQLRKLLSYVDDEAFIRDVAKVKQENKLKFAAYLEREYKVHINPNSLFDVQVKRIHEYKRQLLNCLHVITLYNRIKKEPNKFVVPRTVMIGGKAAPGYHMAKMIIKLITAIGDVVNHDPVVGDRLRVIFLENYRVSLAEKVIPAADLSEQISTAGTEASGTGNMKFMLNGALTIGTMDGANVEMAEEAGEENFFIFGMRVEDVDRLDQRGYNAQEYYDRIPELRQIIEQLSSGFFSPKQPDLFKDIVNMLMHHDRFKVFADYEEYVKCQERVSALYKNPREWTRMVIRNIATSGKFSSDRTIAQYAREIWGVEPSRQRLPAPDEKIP
Kind of data set: Inhibition of rabbit muscle glycogen phosphorylase b by Lineweaver-Burke plot analysis. In a few lines:
(§1)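 Glycogen phosphorylase b isolated from rabbit skeletal muscle (Fischer–Krebs method with dithiothreitol in place of L-cysteine), recrystallized at least three times. Assayed in glycogen-synthesis direction with α-D-glucose-1-phosphate 2–20 mM, glycogen 1% w/v and AMP 1 mM held constant. Inhibitors were dissolved in DMSO and diluted into 50 mM triethanolamine, 1 mM EDTA, 1 mM DTT, keeping final DMSO below 1%. Activities were analysed as Lineweaver–Burk plots by nonlinear fitting.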

In data set [2] the target is T2, Glycogen phosphorylase, muscle form (Oryctolagus cuniculus) (UniProt P00489).
T2 sequence (whole entry): T1 sequence (P00489 whole entry)
The experiment in a line: Inhibition of rabbit muscle glycogen phosphorylase b at 625 uM by Lineweaver-Burke plot analysis. Summed up:
as §1

Data set [3] addresses T1, Glycogen phosphorylase, muscle form.
Data set [4] can be described thus: Solubility in DMSO. The data set is classed as physicochemical.
Data set [5] deals with T2, Glycogen phosphorylase, muscle form (Oryctolagus cuniculus). The experiment in a line: Inhibition of rabbit muscle glycogen phosphorylase b at 312.5 uM by Lineweaver-Burke plot analysis. In a few lines:
as §1

Regarding `O=[N+]([O-])c1ccc(/C(=N/O)S[C@@H]2O[C@H](CO)[C@@H](O)[C@H](O)[C@H]2O)cc1`, the half-inhibitory concentration (IC50) (usually the concentration at which inhibition is half-maximal) in data set [1] was over 10000 µM. Turning to `N#Cc1ccc(/C(=N/O)S[C@@H]2O[C@H](CO)[C@@H](O)[C@H](O)[C@H]2O)cc1`, the inhibition result in data set [2] is “inactive”. For `COc1ccc(C2=NO[C@]3(O[C@H](CO)[C@@H](O)[C@H](O)[C@H]3O)S2)cc1`, in data set [3], affinity was put at a Ki of 8.2 µM. In the case of `N#Cc1ccc(/C(=N\O)N[C@@H]2O[C@H](CO)[C@@H](O)[C@H](O)[C@H]2O)cc1`, affinity in data set [3] was put at a Ki of 1800 µM. As to `OC[C@H]1O[C@@H](S/C(=N\O)c2ccc3ccccc3c2)[C@H](O)[C@@H](O)[C@@H]1O`, the solubility entry in data set [4] is “Insoluble”. As to `COc1ccc(/C(=N/O)S[C@@H]2O[C@H](CO)[C@@H](O)[C@H](O)[C@H]2O)cc1`, the inhibition entry in data set [5] is “inactive”.

`OC[C@H]1O[C@]2(ON=C(c3ccc(-c4ccccc4)cc3)S2)[C@H](O)[C@@H](O)[C@@H]1O`: in data set [1], the IC50 was found to be 250 µM. With `OC[C@H]1O[C@@]2(ON=C(c3ccncc3)S2)[C@H](O)[C@@H](O)[C@@H]1O`, the inhibition result in data set [2] was “inactive”. In data set [1], `O=[N+]([O-])c1ccc(C2=NO[C@]3(O[C@H](CO)[C@@H](O)[C@H](O)[C@H]3O)S2)cc1` yielded an IC50 of 250 µM.

`OC[C@H]1O[C@@H](S/C(=N\O)c2ccc(-c3ccccc3)cc2)[C@H](O)[C@@H](O)[C@@H]1O`: the solubility result in data set [4] is “Insoluble”. In data set [1], `N#Cc1ccc(C2=NO[C@]3(O[C@H](CO)[C@@H](O)[C@H](O)[C@H]3O)S2)cc1` gave an IC50 of 700 µM. In the case of `O=[N+]([O-])c1ccc(/C(=N\O)N[C@@H]2O[C@H](CO)[C@@H](O)[C@H](O)[C@H]2O)cc1`, in data set [2], the inhibition entry is “inactive”.

In the case of `OC[C@H]1O[C@@H](S/C(=N\O)c2ccncc2)[C@H](O)[C@@H](O)[C@@H]1O`, in data set [2], the inhibition result was “inactive”. In the case of `OC[C@H]1O[C@]2(ON=C(c3ccc(F)cc3)S2)[C@H](O)[C@@H](O)[C@@H]1O`, in data set [3], the Ki (usually a measure of affinity in units of concentration, obtained from inhibition or displacement) amounted to 48 µM.
